This note sets out measurements from ChEMBL document CHEMBL1153486, “Discovery of a class of potent gap-junction modifiers as novel antiarrhythmic agents” (Bioorg Med Chem Lett, 2009).

The source made the active and inactive calls.

A short description of data set [1]: Stability in rat plasma after 3 hrs. Type of data set: ADME, cell-free. The note with it: read-out: Stability. In a few lines:
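Rat plasma incubation for 3 h; stability reported as percent of compound remaining.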

Data set [2] deals with Mus musculus. Kind of data set: Antiarrhythmic activity in calcium chloride-induced mouse arrhythmia model assessed as prolongation of time to conduct cardiac block at 10 pmol/kg, iv relative to control. Type of data set: functional, Heart. In a few lines: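 Mice received an intravenous infusion of CaCl2 after IV test compound. The read-out was time to cardiac conduction block, expressed as percent increase over control. Values are means of at least three experiments with standard deviation.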

Data set [3] is described as follows: Metabolic stability in rat liver microsomes assessed as half life. Format: ADME, Microsome. (Liver microsomes are a subcellular fraction often used to study metabolism.)
Data set [4] can be described thus: Volume of distribution at steady state in CD1 mouse at 1 mg/kg, iv. To be noted: in vivo, read-out: Vdss. Type of data set: ADME, organism-based. Set-up: dose 1 mg/kg, route intravenous. The method in brief: (§1)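 CD-1 mice were dosed IV at a nominal 1 mg/kg (actual 0.77 mg/kg or 1.6 mg/kg for some compounds) and PO at 5 mg/kg. Parameters were derived from mean drug concentration, N = 3 animals/time point.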

A short description of data set [5]: Clearance in CD1 mouse at 1 mg/kg, iv. Set-up: dose 1 mg/kg, route intravenous. The note with it: in vivo. Type of data set: ADME, organism-based. In a few lines:
as §1

Data set [6] in a line: Inhibition of CYP450. Format: ADME.
A short description of data set [7]: Cmax in CD1 mouse at 5 mg/kg, po. Format: ADME, organism-based. On the set-up: dose 5 mg/kg, route oral. To be noted: in vivo. The method in brief: as §1
Data set [8] has as its system Mus musculus. Kind of data set: Antiarrhythmic activity in calcium chloride-induced mouse arrhythmia model assessed as prolongation of time to conduct cardiac block at 1 to 30 mg/kg, po relative to control. Format: functional, organism-based. To be noted: Heart. In a few lines:
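Compounds were given orally at 1–30 mg/kg to mice, which then received an intravenous CaCl2 infusion. The read-out was prolongation of time to conduction block versus control.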

The nature of data set [9]: AUC in CD1 mouse at 5 mg/kg, po. The note with it: plasma. On the set-up: dose 5 mg/kg, route oral. Format: ADME, organism-based. In a few lines: as §1
The target of data set [10] is Voltage-gated inwardly rectifying potassium channel KCNH2 (Homo sapiens, UniProt Q12809). Kind of data set: Inhibition of human ERG.
The nature of data set [11]: Metabolic stability in human liver microsomes assessed as half life. Type of data set: ADME, Microsome.
A short description of data set [12]: Oral bioavailability in CD1 mouse at 5 mg/kg. To be noted: in vivo. Format: ADME, organism-based. The method in brief: as §1
The nature of data set [13]: Tmax in CD1 mouse at 5 mg/kg, po. Format: ADME, organism-based. On the set-up: dose 5 mg/kg, route oral. The note with it: in vivo. In a few lines: as §1
The nature of data set [14]: Half life in CD1 mouse at 1 mg/kg, iv. Type of data set: ADME, organism-based. The note with it: in vivo. Set-up: dose 1 mg/kg, route intravenous. The method in brief: as §1
The nature of data set [15]: Half life in CD1 mouse at 5 mg/kg, po. On the set-up: dose 5 mg/kg, route oral. To be noted: in vivo. Format: ADME, organism-based. In a few lines:
as §1

The test system of data set [16] is Canis familiaris. Kind of data set: Volume of distribution at steady state in dog at 1 mg/kg, iv. Type of data set: ADME, organism-based, Canis lupus familiaris. On the set-up: dose 1 mg/kg, route intravenous. To be noted: in vivo. In a few lines:
(§2)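 Dogs were dosed IV at 1 mg/kg and PO at 5 mg/kg; one compound was given 2.3 mg/kg IV and 7.8 mg/kg oral. Values are means of at least three animals, or two animals where no SD is given.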

Data set [17] is described as follows: Tmax in CD1 mouse at 0.77 mg/kg, po. Type of data set: ADME, organism-based. Set-up: dose 0.77 mg/kg, route oral. To be noted: in vivo.
Data set [18] can be described thus: Half life in CD1 mouse at 0.77 mg/kg, iv. Format: ADME, organism-based. On the set-up: dose 0.77 mg/kg, route intravenous. To be noted: in vivo. The method in brief: as §1
Data set [19] can be described thus: Tmax in dog at 5 mg/kg, po. The note with it: in vivo. On the set-up: dose 5 mg/kg, route oral. Type of data set: ADME, organism-based, Canis lupus familiaris.
The nature of data set [20]: Half life in dog at 5 mg/kg, po. Format: ADME, organism-based, Canis lupus familiaris. On the set-up: dose 5 mg/kg, route oral. To be noted: in vivo. In a few lines: as §2
Data set [21] can be described thus: Volume of distribution at steady state in CD1 mouse at 0.77 mg/kg, iv. The note with it: in vivo, read-out: Vdss. Type of data set: ADME, organism-based. Set-up: dose 0.77 mg/kg, route intravenous. The method in brief: as §1
Data set [22] can be described thus: Cmax in dog at 5 mg/kg, po. Format: ADME, organism-based, Canis lupus familiaris. Set-up: dose 5 mg/kg, route oral. To be noted: in vivo. In a few lines: as §2
A short description of data set [23]: Oral bioavailability in dog at 5 mg/kg. Type of data set: ADME, organism-based, Canis lupus familiaris. To be noted: in vivo. In a few lines:
as §2

For data set [24], the system named is Mus musculus. Description: AUC in CD1 mouse at 5 mg/kg, po. To be noted: in vivo.
The nature of data set [25]: AUC in dog at 5 mg/kg, po. Type of data set: ADME, organism-based, Canis lupus familiaris. On the set-up: dose 5 mg/kg, route oral. The note with it: plasma. The method in brief: as §2
Data set [26] has as its system Mus musculus. Description: Oral bioavailability in CD1 mouse at 0.77 mg/kg. Type of data set: ADME, organism-based. To be noted: in vivo.
The nature of data set [27]: Cmax in CD1 mouse at 0.77 mg/kg, po. Type of data set: ADME, organism-based. Set-up: dose 0.77 mg/kg, route oral. To be noted: in vivo.
The test system of data set [28] is Mus musculus. Description: Antiarrhythmic activity in calcium chloride-induced mouse arrhythmia model assessed as prolongation of time to conduct cardiac block at 20 pmol/kg, iv relative to control. Format: functional, Heart. In a few lines:
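A medium-throughput IV screen in the mouse CaCl2 infusion arrhythmia model (n = 7–11). Time to conduction block was expressed as percent of saline control.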

Data set [29] concerns Canis familiaris. Kind of data set: Half life in dog at 1 mg/kg, iv. Format: ADME, organism-based, Canis lupus familiaris. On the set-up: dose 1 mg/kg, route intravenous. The note with it: in vivo. In a few lines:
as §2

The nature of data set [30]: Half life in CD1 mouse at 0.77 mg/kg, po. Set-up: dose 0.77 mg/kg, route oral. Format: ADME, organism-based. To be noted: in vivo.

Voltage-gated inwardly rectifying potassium channel KCNH2, sequence (Q12809 whole entry): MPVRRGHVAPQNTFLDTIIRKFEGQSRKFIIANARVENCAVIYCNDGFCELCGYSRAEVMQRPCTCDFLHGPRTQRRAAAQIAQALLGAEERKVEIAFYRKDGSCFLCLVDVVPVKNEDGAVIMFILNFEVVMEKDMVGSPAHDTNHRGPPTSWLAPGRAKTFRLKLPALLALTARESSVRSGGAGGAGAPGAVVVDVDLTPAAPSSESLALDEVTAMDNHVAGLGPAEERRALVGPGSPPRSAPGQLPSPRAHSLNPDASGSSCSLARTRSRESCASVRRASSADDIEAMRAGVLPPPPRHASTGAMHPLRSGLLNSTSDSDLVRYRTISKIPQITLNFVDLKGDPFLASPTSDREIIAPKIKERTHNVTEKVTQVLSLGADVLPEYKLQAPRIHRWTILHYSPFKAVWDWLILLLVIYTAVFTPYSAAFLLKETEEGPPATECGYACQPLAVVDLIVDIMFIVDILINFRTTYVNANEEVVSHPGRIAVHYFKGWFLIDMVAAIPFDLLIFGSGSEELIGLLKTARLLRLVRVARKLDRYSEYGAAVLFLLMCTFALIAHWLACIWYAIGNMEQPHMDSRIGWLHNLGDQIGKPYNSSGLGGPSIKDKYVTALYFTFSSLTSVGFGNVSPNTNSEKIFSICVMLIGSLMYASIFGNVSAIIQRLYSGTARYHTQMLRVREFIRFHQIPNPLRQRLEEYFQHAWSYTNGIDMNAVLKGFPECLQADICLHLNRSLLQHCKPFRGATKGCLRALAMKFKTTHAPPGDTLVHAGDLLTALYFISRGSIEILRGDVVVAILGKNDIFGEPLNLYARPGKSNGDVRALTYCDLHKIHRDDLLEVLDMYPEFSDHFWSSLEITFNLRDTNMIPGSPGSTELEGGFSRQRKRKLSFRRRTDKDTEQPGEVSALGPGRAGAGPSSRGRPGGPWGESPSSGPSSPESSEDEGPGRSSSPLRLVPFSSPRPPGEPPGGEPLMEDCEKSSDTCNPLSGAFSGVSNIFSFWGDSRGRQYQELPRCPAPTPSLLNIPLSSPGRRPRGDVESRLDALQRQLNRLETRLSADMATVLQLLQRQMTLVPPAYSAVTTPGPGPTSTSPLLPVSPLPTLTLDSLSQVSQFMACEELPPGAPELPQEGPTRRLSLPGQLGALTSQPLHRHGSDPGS

Take `CCNC(=O)[C@@H]1C[C@@H](NC(=O)c2ccccc2)CN1C(=O)CN`: the remaining at 3 h in data set [1] turned out to be 100%. The Activity in the data set on Mus musculus [2] is 137.2%.

Usually half-life stands for the time needed for the level to fall by half in the phase considered. What is called clearance is a measure of how efficiently the substance is removed, as volume per time. Higher therefore signals a high capacity for elimination. As usually defined, the Cmax is the peak of the concentration-time curve. In general, AUC refers to the area under the concentration-time curve, a measure of exposure. A high value points to more exposure. What is called bioavailability is the share of a dose that reaches the circulation, judged against a reference dose that is usually intravenous. Read a high bioavailability as much systemic uptake. What is called Tmax is the time from dosing to the highest level. For `NCC(=O)N1C[C@H](NC(=O)c2ccccc2)C[C@H]1C(=O)NC1CC1`, the half-life in data set [3] was > 0.5 h; in data set [11], > 0.5 h; in data set [14], 2.1 h; in [15] it was 1.2 h. Besides, the Vd in data set [4] is 0.6 L/kg. In data set [5], this molecule displayed a clearance of 20 mL/min/kg. Besides, the Activity result in [6] was “Not Active”; in data set [10], “Not Active”; in the data set on Mus musculus [2], 196%. In data set [7], this molecule registered a Cmax of 87 ng/mL. For the same molecule, in the data set on Mus musculus [8], the outcome was Active. The AUC in data set [9] was determined as 305 ng·h/mL. In addition, in data set [1], the remaining at 3 h is 96%. In [12], the bioavailability was determined as 7%. Moreover, the Tmax in data set [13] amounted to 0.25 h.

As usually defined, the Vdss is the apparent volume that relates the amount in the body to the concentration in plasma or blood. Read a low Vdss as little distribution into tissue. As to `NCC(=O)N1C[C@H](NC(=O)c2ccccc2)C[C@H]1C(=O)O` [DANEGAPTIDE], in the data set on Canis familiaris [16], the Vdss stood at 8 L/kg. The time of peak concentration (Tmax) in [17] was 0.5 h; in data set [19], 1.1 h. Besides, the half-life in [18] is 1.6 h; in data set [20], 4 h; in data set [30] it was 1.9 h. Besides, in data set [21], the Vd stood at 2.7 L/kg. The Cmax was determined as 799 ng/mL in data set [22] and 26 ng/mL in [27]. Further, the bioavailability in data set [23] came to 14%. In addition, the AUC came out at 73 ng·h/mL in the data set on Mus musculus [24] and 4790 ng·h/mL in [25]. Further, the F in the data set on Mus musculus [26] is 6%. For the same molecule, the Activity with Mus musculus [28] was 149.8%; in the data set on Mus musculus [2] it was 206.6%. In addition, the t1/2 with Canis familiaris [29] turned out to be 6.3 h. For the same molecule, the remaining at 3 h in [1] turned out to be 93%.

Regarding `NCC(=O)N1C[C@H](NC(=O)c2ccccc2)C[C@H]1C(N)=O`, in data set [1], the remaining at 3 h worked out at 27%. In addition, in the data set with Mus musculus [2], the Activity turned out to be 193.2%.

In the case of `CNC(=O)[C@@H]1C[C@@H](NC(=O)c2ccccc2)CN1C(=O)CN`, the remaining at 3 h in data set [1] worked out at 87%. For the same molecule, in the data set on Mus musculus [2], the Activity is reported as 145%.

Take `CN(C)CC(=O)N1C[C@H](NC(=O)c2ccccc2)C[C@H]1C(=O)O`: the remaining at 3 h in [1] was 100%. The Activity with Mus musculus [2] came to 118.9%.

Take `CC(C)NC(=O)[C@@H]1C[C@@H](NC(=O)c2ccccc2)CN1C(=O)CN`: the half-life in data set [3] is > 0.5 h; in [11], > 0.5 h; in [14] it was 0.9 h; in [15] it was 1.6 h. For the same molecule, the Vd in data set [4] was 2 L/kg. This molecule also had a clearance in data set [5] of 58 mL/min/kg. In addition, the results for the Activity result (in data set [6]; in [10]; with Mus musculus [2]) were “Not Active”, “Not Active” and 162%, respectively. Moreover, the Cmax in data set [7] amounted to 44 ng/mL. The result in the data set on Mus musculus [8] was Active. For the same molecule, in [9], the AUC was 90 ng·h/mL. In addition, in data set [1], the remaining at 3 h was 100%. The molecule also showed a bioavailability in [12] of 6%. In addition, in data set [13], the Tmax worked out at 0.25 h.

In the case of `CNCC(=O)N1C[C@H](NC(=O)c2ccccc2)C[C@H]1C(=O)O`, the remaining at 3 h in [1] came out at 100%. Moreover, in the data set with Mus musculus [2], the Activity is recorded as 120.7%.
